Data as given in ChEMBL document CHEMBL1122411 (J Med Chem, 1983).

Legend:
Mus musculus [1] = experiment: Toxicity in mice after 12-20 days at a dose of 20 mg/kg/day; value is 13/9; format: functional
Mus musculus [2] = experiment: Weight change on day 7 in L1210 Lymphoid Leukemia in mice at a dose of 20 mg/kg/day (qdx9); format: functional
Procedure, shortened: (§1)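 Male B6D2F₁J mice (20–25 g) bearing ip L1210 ascites (10⁵ cells, day 0) were used, 5 per group. Drug was given ip in water at pH 7.5–8.0 from day 1 on q2d×5, qd×9 or b.i.d.×10 schedules. Animals were weighed after 7 days and percent weight change recorded.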

L1210 = experiment: cytotoxicity against L1210 cells; format: functional; details: Mus musculus, read-out: ID50 (the source's name)
Mus musculus [3] = organism: Mus musculus; experiment: Percentage increase in life span after 10-24 days; format: functional
Procedure, shortened: (§2)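 Male B6D2F1J mice (20–25 g), randomized after i.p. inoculation with 10^5 L1210 ascitic leukemia cells on day 0. Drug in water, pH 7.5–8.0, given i.p. on a q2d×5, qd×9 (from day 1) or b.i.d.×10 schedule; 5 mice per group. %ILS = [(T/C) − 1]100 from median survival days of treated versus control mice. Range is survival days.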

Mus musculus [4] = experiment: Toxicity in mice after 12-16 days at a dose of 20 mg/kg/day; value is 14/9; format: functional
Mus musculus [5] = experiment: Toxicity in mice after 9-24 days at a dose of 12 mg/kg/day; value is 18/9; format: functional
Mus musculus [6] = experiment: Toxicity in mice after 9-11 days at a dose of 2 mg/kg/day; value is 10/8.5; format: functional
Mus musculus [7] = experiment: Weight change on day 7 in L1210 Lymphoid Leukemia in mice at a dose of 60 mg/kg/day (qdx9); format: functional
Procedure, shortened: (§3)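 Male B6D2F1J mice (20–25 g) were inoculated i.p. with 10⁵ L1210 ascites cells on day 0 and randomized into groups of 5. Drug in water at pH 7.5–8.0 was given i.p. daily for 9 days (qd×9) from day 1. Animals were weighed after 7 days, and the % body-weight change was recorded under a standard NCI protocol.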

Mus musculus [8] = experiment: Toxicity in mice after 16-18 days at a dose of 9 mg/kg/day; value is 17/9; format: functional
Mus musculus [9] = organism: Mus musculus; experiment: (§4) Percentage increase in life span after 12-20 days; format: functional; procedure, shortened: as §2
Mus musculus [10] = experiment: Weight change on day 7 in L1210 Lymphoid Leukemia in mice at a dose of 4 mg/kg/day (qdx9); format: functional; procedure, shortened: as §3
Mus musculus [11] = experiment: Toxicity in mice after 12-19 days at a dose of 8 mg/kg/day; value is 12/8.5; format: functional
[12] = biological target: Dihydrofolate reductase (Lactobacillus casei) (UniProt P00381); details: Lacticaseibacillus casei
[13] = biological target: T1, Dihydrofolate reductase (Mus musculus) (UniProt P00375); experiment: Binding affinity to Dihydrofolate reductase of L1210/R71 using spectrophotometric assay
T1 sequence (whole entry): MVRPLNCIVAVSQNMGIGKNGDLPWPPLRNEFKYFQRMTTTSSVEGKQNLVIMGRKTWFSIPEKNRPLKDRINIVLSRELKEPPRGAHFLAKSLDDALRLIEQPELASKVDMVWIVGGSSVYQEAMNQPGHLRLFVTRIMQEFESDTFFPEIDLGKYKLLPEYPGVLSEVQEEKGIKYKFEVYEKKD
Procedure, shortened: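 The enzyme was isolated from MTX-resistant L1210/R71 cultured cells and purified on MTX-agarose. The assay measured ΔA340 at 22 °C in 0.1 M Tris, pH 7.0, with 62 nM enzyme. Enzyme was preincubated 2 min with inhibitor and NADPH, and dihydrofolate was then added to start the reaction. ID₅₀ determined.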

Mus musculus [14] = experiment: Weight change on day 7 in L1210 Lymphoid Leukemia in mice at a dose of 8 mg/kg/day (qdx9); format: functional; procedure, shortened: as §3
[15] = biological target: T1, Dihydrofolate reductase (Mus musculus)
Mus musculus [16] = experiment: Weight change on day 7 in L1210 Lymphoid Leukemia in mice at a dose of 12 mg/kg/day (b.i.d. x10); format: functional; procedure, shortened: as §1
[17] = biological target: T1, Dihydrofolate reductase (Mus musculus); experiment: Binding affinity to Dihydrofolate reductase of L1210 cell line using [H]MTX as radioligand; format: cell-based
Procedure, shortened: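 Competitive [³H]MTX binding to dihydrofolate reductase from L1210 leukemia. Ascites cells from tumor-bearing mice were washed and lysed before use. The assay ran at 37 °C in 0.1 M potassium phosphate, pH 6.8. ID₅₀ was read as inhibition of radioligand binding, with MTX included in each experiment.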

Mus musculus [18] = organism: Mus musculus; experiment: Percentage increase in life span after 9-24 days; format: functional; procedure, shortened: as §2
Mus musculus [19] = experiment: Toxicity in mice after 10-24 days at a dose of 15 mg/kg/day; value is 21/9; format: functional
Mus musculus [20] = experiment: Weight change on day 7 in L1210 Lymphoid Leukemia in mice at a dose of 15 mg/kg/day (b.i.d. x10); format: functional; procedure, shortened: as §1
Mus musculus [21] = experiment: Toxicity in mice after 12-20 days at a dose of 40 mg/kg/day; value is 14/9; format: functional
Mus musculus [22] = experiment: Toxicity in mice after 12-22 days at a dose of 60 mg/kg/day; value is 21/9; format: functional
[23] = Tested for substrate activity of compound for Carboxypeptidase G1; parameters: species or system Mus musculus
Procedure, shortened: (§5)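 Cleavage by carboxypeptidase G₁ was followed as the A320 change on release of the pteroate. Conditions were 37 °C in 0.05 M potassium phosphate, pH 6.7, with 100 μM ZnSO₄. Enzyme was diluted in 1% BSA to give ΔA320 of 0.02–0.2/min. Km and Vmax came from Lineweaver-Burk plots. Ki came from competitive runs varying analogue against fixed MTX, or vice versa.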

Mus musculus [24] = organism: Mus musculus; experiment: Percentage increase in life span after 8-17 days; format: functional; procedure, shortened: as §2
Mus musculus [25] = experiment: Toxicity in mice after 8-17 days at a dose of 4 mg/kg/day; value is 11/8.5; format: functional
Mus musculus [26] = organism: Mus musculus; experiment: as §4; format: functional; procedure, shortened: as §2; remark: listed apart in the source
Mus musculus [27] = experiment: Weight change on day 7 in L1210 Lymphoid Leukemia in mice at a dose of 9 mg/kg/day (b.i.d. x10); format: functional
Procedure, shortened: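 L1210 ascitic leukemia was implanted i.p. (10⁵ cells, day 0) in male B6D2F1J mice of 20–25 g, 5 per group. Dosing was b.i.d.×10, except that on days 5 and 6 a single double-dose injection was given. The % weight change was recorded at day 7.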

Mus musculus [28] = experiment: Weight change on day 7 in L1210 Lymphoid Leukemia in mice at a dose of 2 mg/kg/day (qdx9); format: functional; procedure, shortened: as §1
Mus musculus [29] = organism: Mus musculus; experiment: Percentage increase in life span after 9-11 days; format: functional; procedure, shortened: as §2
[30] = biological target: Dihydrofolate reductase (Lactobacillus casei) (UniProt P00381); details: Lacticaseibacillus casei; remark: listed apart in the source
Mus musculus [31] = organism: Mus musculus; experiment: Percentage increase in life span after 12-22 days; format: functional; procedure, shortened: as §2
Mus musculus [32] = experiment: Toxicity in mice after 17-19 days at a dose of 40 mg/kg/day; value is 18/9; format: functional
Mus musculus [33] = organism: Mus musculus; experiment: Percentage increase in life span after 12-19 days; format: functional; procedure, shortened: as §2
[34] = system: Carboxypeptidase G1 (Pseudomonas); experiment: Tested for substrate activity of compound for Carboxypeptidase G1
Mus musculus [35] = organism: Mus musculus; experiment: Percentage increase in life span after 16-18 days; format: functional; procedure, shortened: as §2
[36] = Tested for substrate activity of compound for Carboxypeptidase G1 (exp 2); procedure, shortened: as §5
Mus musculus [37] = experiment: Weight change on day 7 in L1210 Lymphoid Leukemia in mice at a dose of 40 mg/kg/day (qdx9); format: functional; procedure, shortened: as §3
Mus musculus [38] = organism: Mus musculus; experiment: Percentage increase in life span after 12-16 days; format: functional; procedure, shortened: as §2
Mus musculus [39] = organism: Mus musculus; experiment: Percentage increase in life span after 17-19 days; format: functional; procedure, shortened: as §2

Dihydrofolate reductase (Lactobacillus casei), sequence (P00381 whole entry): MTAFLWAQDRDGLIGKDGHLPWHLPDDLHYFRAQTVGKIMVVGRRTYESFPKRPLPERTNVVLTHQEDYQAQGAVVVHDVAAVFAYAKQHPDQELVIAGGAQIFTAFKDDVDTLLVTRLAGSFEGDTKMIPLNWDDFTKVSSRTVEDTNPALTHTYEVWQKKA

For `CN(Cc1cnc2nc(N)nc(N)c2n1)c1ccc(C(=O)NC(CCCC(=O)O)C(=O)O)cc1` (stereo unspecified), the T/C (Mus musculus [1]) was 13, the Weight change (Mus musculus [2]) was 7% and the IC50 (L1210) was 30 nM. The ILS (Mus musculus [3]) was 133%, the T/C (Mus musculus [4]) was 14 and the T/C (Mus musculus [5]) was 18. For the same compound, the T/C (Mus musculus [6]) was 10, the Weight change (Mus musculus [7]) was -6% and the T/C (Mus musculus [8]) was 17. It also gave an ILS (Mus musculus [9]) of 44%, a Weight change (Mus musculus [10]) of 7% and a T/C (Mus musculus [11]) of 12. The ID50 [12] was 12 nM, the ID50 [13] was 39 nM and the Weight change (Mus musculus [14]) was 2%. It also gave an ID50 [15] of 6.7 nM, a Weight change (Mus musculus [16]) of -3% and an ID50 [17] of 1.4 nM. It also gave an ILS (Mus musculus [18]) of 100%, a T/C (Mus musculus [19]) of 21 and a Weight change (Mus musculus [20]) of -7%. The T/C (Mus musculus [21]) was 14, the T/C (Mus musculus [22]) was 21 and the Ki [23] was 2770 nM. For the same compound, the ILS (Mus musculus [24]) was 29%, the T/C (Mus musculus [25]) was 11 and the ILS (Mus musculus [26]) was 55%. It also gave a Weight change (Mus musculus [27]) of -3%, a Weight change (Mus musculus [28]) of 10% and an ILS (Mus musculus [29]) of 18%. The ID50 [30] was 6.9 nM, the ILS (Mus musculus [31]) was 133% and the T/C (Mus musculus [32]) was 18. For the same compound, the ILS (Mus musculus [33]) was 41%, the Km [34] was 196 µM and the Vmax [34] was 0.124 min⁻¹. It also gave an ILS (Mus musculus [35]) of 89%, a Ki [36] of 3.22 µM and a Weight change (Mus musculus [37]) of 2%. It also gave an ILS (Mus musculus [38]) of 56% and an ILS (Mus musculus [39]) of 100%.
